Experiments:
Format in all cases: functional
[1] = Inhibition of lipopolysaccharide IL1-beta production in human PMNC at 0.3 ug/mL by ELISA
Procedure, shortened: (§1)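 Cytokine (IL-1β, IL-2, IL-4, TNF) concentrations were measured directly by ELISA in the culture supernatants. The paper attributes the cytokines to macrophages in the culture.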

[2] = Inhibition of lipopolysaccharide IL4 production in human PMNC at 0.3 ug/mL by ELISA; procedure, shortened: as §1
[3] = Inhibition of lipopolysaccharide TNFalpha production in human PMNC at 0.3 ug/mL by ELISA; procedure, shortened: as §1
[4] = Inhibition of lipopolysaccharide IL2 production in human PMNC at 0.3 ug/mL by ELISA; procedure, shortened: as §1

## C[C@]12C=CC(=O)C=C1CC[C@@H]1[C@@H]2[C@@H](O)C[C@@]2(C)[C@H]1CC[C@]2(O)C(=O)CO [PREDNISOLONE]
[1]
  inhibition at 0.3 µg/mL: 24.8%
[2]
  inhibition at 0.3 µg/mL: 40.7%
[3]
  inhibition at 0.3 µg/mL: 47.9%
[4]
  inhibition at 0.3 µg/mL: 30.6%

Source: ChEMBL document CHEMBL1150167, “Sesquiterpenes from Ferula penninervis” (2002)
